# Screening results: PubChem BioAssay, Broad Institute
# A selection: hits, their analogues and other compounds. The true share with any hit is near 3%.
# Xi reactivation: X-chromosome reactivation activator. 360,000 tested, 0.055% active. activation, % at 7.58 µM. XiGFP mouse fibroblasts, % GFP-positive cells imaging, 3 d; cells co-treated with 5-aza-dC sensitizer; scaled so ellipticine positive control = 100%;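 active means mean normalized replicate activation at least 10% and every replicate at or above 10%; inconclusive means only one of the two criteria met; inactive means mean below 10% and not all replicates reach 10%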;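 further: 0% = median of on-plate neutral control wells and 100% = ellipticine 6 µM median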
#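 material = 68-5-11 XiGFP fibroblast line | medium = DMEM plus 5-aza-dC sensitizer | schedule = 3 days compound exposure | benchmarks = positive control ellipticine, 6 µM final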
# esBAF inh: inhibitors of esBAF chromatin remodeling in mouse ES cells | reporter increase, % at 12.5 µM | AID 602393 | 350,000 tested, 2% active | Bmi1-luciferase knock-in reporter, 24 h; 100% = twice the neutral-well signal; in the data active means activation above about 40%; inconclusive means no clear call, values can overlap the other calls;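 further: 0% = median of the plate's neutral control wells and 100% = double that signal; a rise in the Bmi1 reporter signal indicates esBAF inhibition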
# Casp6 inh: blocks human caspase-6 cleavage activity; P55212; AID 686996; inhibition, % at 12.5 µM; 350,000 tested, 0.53% active; purified caspase-6, Z-VEID-R110 cleavage fluorescence;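 active means mean inhibition across replicates at least about 35%, with every replicate also reaching that limit, limit read from the data; inconclusive means only one of the two criteria met; inactive means neither criterion met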;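 further: 0% = median of neutral control wells and 100% = no fluorescence left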
# MITF act: increases MITF-driven TRPM1 promoter luciferase signal | SK-MEL-5 TRPM1-promoter luciferase, 24 h; % of positive control, neutral wells = 0 | activation, % at 12.5 µM | 300,000 tested, 0.75% active | AID 588334;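 active means mean activation of at least 80% with every replicate also reaching 80%; inconclusive means mean reaches 80% but some replicate falls short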;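 further: 0% = neutral control wells and 100% = parthenolide positive control wells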
# Wnt bcat act: activates Wnt/beta-catenin signaling in a reporter cell assay; activation, % at 9.35 µM; activator, plate reader; 300,000 tested, 1.2% active; in the data active means activation above about 30%, passing the limit was not always enough; inconclusive means no clear call, values can overlap the other calls;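 further: 0% = neutral control wells and 100% = positive control wells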
# NSD2 inh: NSD2 (human) methyltransferase inhibition; O96028; NSD2 peptide methylation, AlphaScreen, 120 min; inhibition, % at 12.5 µM; 310,000 tested, 0.54% active; in the data active means inhibition above about 50%
# Target sequence (O96028 whole entry, looked up): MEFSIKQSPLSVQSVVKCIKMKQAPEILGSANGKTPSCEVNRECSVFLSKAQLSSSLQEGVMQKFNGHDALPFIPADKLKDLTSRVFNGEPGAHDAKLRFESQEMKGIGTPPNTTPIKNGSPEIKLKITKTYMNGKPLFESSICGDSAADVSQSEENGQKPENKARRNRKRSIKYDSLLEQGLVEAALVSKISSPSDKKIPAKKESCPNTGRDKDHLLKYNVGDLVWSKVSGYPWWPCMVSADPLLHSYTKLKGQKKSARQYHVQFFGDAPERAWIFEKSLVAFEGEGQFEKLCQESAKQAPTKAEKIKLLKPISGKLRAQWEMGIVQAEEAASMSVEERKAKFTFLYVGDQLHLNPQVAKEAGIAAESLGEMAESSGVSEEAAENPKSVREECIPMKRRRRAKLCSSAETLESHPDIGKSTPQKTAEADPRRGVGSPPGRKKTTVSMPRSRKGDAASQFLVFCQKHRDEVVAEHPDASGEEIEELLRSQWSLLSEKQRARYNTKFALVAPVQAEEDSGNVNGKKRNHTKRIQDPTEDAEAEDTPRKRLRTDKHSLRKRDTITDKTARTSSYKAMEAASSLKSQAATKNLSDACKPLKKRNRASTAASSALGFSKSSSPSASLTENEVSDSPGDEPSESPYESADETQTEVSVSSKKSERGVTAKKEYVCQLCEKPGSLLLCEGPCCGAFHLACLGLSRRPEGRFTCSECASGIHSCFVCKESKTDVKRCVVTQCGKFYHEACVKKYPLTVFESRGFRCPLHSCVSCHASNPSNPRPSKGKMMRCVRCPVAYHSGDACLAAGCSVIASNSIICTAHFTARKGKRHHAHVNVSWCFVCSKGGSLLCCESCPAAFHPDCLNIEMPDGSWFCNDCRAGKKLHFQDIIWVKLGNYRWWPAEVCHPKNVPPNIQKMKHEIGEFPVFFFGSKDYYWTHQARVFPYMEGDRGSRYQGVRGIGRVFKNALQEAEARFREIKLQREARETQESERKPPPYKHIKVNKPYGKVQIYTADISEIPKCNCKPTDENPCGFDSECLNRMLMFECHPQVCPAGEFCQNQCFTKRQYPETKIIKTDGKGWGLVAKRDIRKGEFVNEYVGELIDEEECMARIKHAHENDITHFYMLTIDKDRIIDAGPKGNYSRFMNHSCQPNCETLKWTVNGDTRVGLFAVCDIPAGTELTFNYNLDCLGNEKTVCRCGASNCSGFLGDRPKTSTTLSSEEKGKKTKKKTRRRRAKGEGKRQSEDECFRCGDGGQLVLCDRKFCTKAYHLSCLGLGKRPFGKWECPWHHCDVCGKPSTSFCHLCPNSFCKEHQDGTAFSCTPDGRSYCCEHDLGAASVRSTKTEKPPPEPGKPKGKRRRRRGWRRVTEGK
# An asterisk follows results filed as active; ? = inconclusive; · = not tested or not shown; ! = a repeat was not active.
SMILES,Xi reactivation,esBAF inh,Casp6 inh,MITF act,Wnt bcat act,NSD2 inh
COc1ccc(CCNC(=O)COC(=O)c2ccc([N+](=O)[O-])o2)cc1,0,-8,59*,-14,-2,15
COc1cc(/C=C(\C#N)c2nc3ccc(C)cc3[nH]2)c([N+](=O)[O-])cc1OC,·,4,·,18,0,0
O=C(CCC1CCCC1)Nc1ccc([N+](=O)[O-])cn1,0,59*,·,42,·,0
CCCCCn1c(CN2CCN(C(=O)c3ccco3)CC2)nc2c1c(=O)n(C)c(=O)n2C,0,7,0,·,61*,·
O=C(COC(=O)c1ccc([N+](=O)[O-])o1)NCc1ccc(F)cc1,0,3,52*,-28,-1,2
O=C(C1=C[C@@H](c2ccc(Br)cc2)C[C@@H](OCc2ccc(CO)cc2)O1)N1CCCC1,·,·,0,·,·,·
CCOC(=O)c1cc2ccc3ccccc3c2oc1=O,0,-8,-1,·,0,-6
CC(OC(=O)c1cccs1)C(=O)NCc1ccccc1 (configuration not stated),·,-8,·,-8,53*,-3
O=C(C[C@H]1C=C[C@H](NS(=O)(=O)c2ccccc2)[C@@H](CO)O1)N1CCC(Cc2ccccc2)CC1,0,·,0,·,·,·
O=C(Cc1ccccc1)Nc1ccc(NC(=O)c2ccccc2)nc1,0,56*,-1,75,17,-2
Cn1c(SCc2ccccc2)nnc1-c1c[nH]c2ccccc12,0,81*,2,·,23,·
CC(=O)Nc1ccc(NC(=O)C2Cc3c(-c4ccc5c(c4)OCO5)ccnc3O2)cc1 (configuration not stated),0,2,0,·,-2,-1
NS(=O)(=O)c1cc(C(=O)Nc2ccc3c(c2)CCC3)ccc1Cl,0,77*,-2,113*,-3,3
COc1ccc([C@H]2Cc3cccc(O)c3C(=O)O2)cc1O,0,55*,6,41,16,·
CCOc1ccc(NC(=O)c2ccccc2O)cc1,·,26,·,82*,·,0
Cc1cccc(C(=O)O/N=C(\N)c2ccc(Br)cc2)c1,·,·,·,21,·,0
CCOC(=O)c1c(-c2ccccc2)nc2ccc(C)cn12,·,47*,·,43,47*,0
O=C(/C=C/Nc1ccc(Oc2ccccc2Cl)cc1)c1ccco1,0,·,-2,43,18,-7
O=C(COC(=O)/C=C/c1ccco1)Nc1ncc(C(F)(F)F)cc1Cl,0,-9,53*,3,0,15
O=C(c1ccc2c3n(nc2c1)-c1ccc(Cl)cc1CO3)N1CCCCC1,0,47*,0,103*,?,·
CCCN1C(=O)/C(=C2\SC(N3CCCCC3)=NC2=O)c2ccccc21,·,74*,·,79,12,·
Cc1ccc(S(=O)(=O)N2C[C@H](O)COC[C@H]3O[C@H](CC(=O)NCC4CCCCC4)CC[C@@H]32)cc1,0,-3,0,·,·,·
O=C(OCc1nc2ccsc2c(=O)[nH]1)c1ccccc1,0,·,-2,6,4,0
CCCn1c(=O)c(C(=O)Nc2cccc(C)n2)c(O)c2ccccc21,0,50*,0,2,2,0
Cc1ccc(-c2nn(-c3ccccc3)cc2C=C2SC(=S)N(CCS(=O)(=O)O)C2=O)cc1,0,-8,78*,·,-1,·
SMILES,Xi reactivation,esBAF inh,Casp6 inh,MITF act,Wnt bcat act,NSD2 inh
Cc1cc(C)c2nc(NC(=O)c3ccc([N+](=O)[O-])o3)sc2c1,0,13,-2,-14,-1,1
CCC(=O)Nc1cc(C(=O)OCC(=O)c2ccccc2Cl)ccc1C,·,64*,·,·,35*,1
O=C1c2ccccc2C(=O)C1c1nccc2ccccc12,·,-55,·,-54,·,-3
C[C@H]1CN(C)C(=O)c2cccc(N)c2O[C@H]1CN(C)C(=O)OC(C)(C)C,0,·,·,·,·,·
O=c1oc2ccccc2c2c1ncn2CCN1CCOCC1,·,3,·,·,44*,1
CCCn1nc2cc(C(=O)NCCc3cccs3)ccc2c1OCC,0,72*,3,71,19,·
CCOC(=O)c1sc(NC(=O)Nc2ccc(F)cc2)nc1C,0,·,0,103*,-2,-1
COc1ccccc1NC(=O)N1C[C@H]2[C@@H](c3ccccc31)[C@@H](CO)N2C(=O)c1ccccc1,0,-2,·,·,·,·
NC(=S)N/N=C/C=C/c1ccccc1,0,·,0,10,1,-2
N#CCCCc1cc2cc(F)ccc2cn1,0,7,0,20,5,·
Clc1cccc(Nc2ncnc3c2cnn3-c2ccccc2)c1,1,65*,-1,37,5,·
CN(C)/C=C/C(=O)c1ccc(Oc2ccccc2)cc1,0,51*,-2,58,-3,-1
CCCn1nnc(NC(=S)NC(=O)c2ccc(-c3ccc(Br)cc3)o2)n1,0,2,4,·,0,1
C[C@H](NC(=O)[C@@H]1[C@@H](CO)[C@@H]2Cn3c(cccc3=O)[C@H]1N2C(=O)C1CCCC1)c1ccccc1,0,4,1,·,·,·
C[C@H](CO)N1C[C@H](C)[C@@H](CN(C)C(=O)c2ccc3c(c2)OCO3)Oc2ncc(C3=CCCCC3)cc2C1=O,0,5,1,·,·,·
Cc1c(C(=O)Nc2nc3ccccc3[nH]2)oc2c(Cl)cccc12,0,49*,2,5,-3,-3
Cc1ccccc1OCC(=O)OCC(=O)Nc1ccc2c(c1)OCO2,0,-4,3,-3,1,-2
COc1ccc(CNC(=O)C[C@@H]2CC[C@@H](NC(=O)c3cccc(F)c3)[C@H](CO)O2)cc1,0,2,-3,·,·,·
COCC(=O)Nc1ccc2c(c1)OC[C@H](C)N(Cc1cncnc1)C[C@@H](C)[C@H](OC)CN(C)C2=O,0,-5,·,·,·,·
O=C(c1ccccc1)c1ccc(O)c(O)c1O,·,-5,73*,-9,-4,·
CC(=O)c1ccc(NC(=O)/C(Cl)=C/c2ccccc2)cc1,0,·,6,138*,17,-5
NS(=O)(=O)c1ccc(CCNC(=O)C2Cc3ccccc3CN2C(=O)c2ccco2)cc1 (configuration not stated),·,10,·,·,-3,6
Cc1[nH]c2ccc(F)cc2c1CCN1C(=O)OC(C)(C)C1(C)O (configuration not stated),0,-3,-1,9,39*,2
COc1ccccc1Nc1nc(-c2cccs2)cs1,·,52*,0,62,22,1
CC(C)(C)/C(O)=C/c1nc2ccccc2[nH]c1=O,0,·,·,2,-3,1
O=C(Cc1ccccc1)NN1C(=O)/C(=C/c2ccc(C(=O)O)cc2)SC1=S,0,-5,69*,0,-2,-1
CC(=O)c1ccc(OCc2cc(C(=O)N3CCC[C@H]3CO)no2)cc1,0,-2,-4,1,1,2
CCCOC(=O)c1ccc(NC(=O)C(=O)NCC2CCCO2)cc1 (configuration not stated),0,·,-3,40,-1,-2
